From ChEMBL document CHEMBL4152391, “Bile Acid Oligomers and Their Combination with Antibiotics To Combat Bacterial Infections” (J Med Chem, 2018)
Converted amounts (≈) assume the structure as drawn. The source made the active and inactive calls. The calls are words filed in the database; no cut-off is given here.

How the values were obtained:
Pseudomonas aeruginosa = experiment: Antibacterial activity against Pseudomonas aeruginosa at 5 to 100 ug after 18 hrs by agar disk-diffusion method; type: functional, organism-based
How it was run: (§1)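 Agar disk diffusion per CLSI: compound loaded on sterile 6 mm paper disks, dried, placed on Mueller Hinton agar lawned with bacteria at McFarland 0.5; cefotaxime positive and DMSO solvent controls; 37 °C for 18 h; zone of inhibition diameter measured to nearest whole mm.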

Escherichia coli = experiment: Antibacterial activity against Escherichia coli ATCC 25922 at 5 to 100 ug after 18 hrs by agar disk-diffusion method; type: functional, organism-based; how it was run: as §1
HEK293 = experiment: Cytotoxicity against HEK293 cells assessed as decrease in cell viability at 1 to 200 uM after 24 hrs by Alamar Blue assay; type: cell-based; settings: human, hek293, 24 h
How it was run: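 HEK293 cells in DMEM HG, 10% FBS, 1% pen-strep, 37 °C 5% CO2, passage under 30, used at 80% confluency; seeded 1×10^4/well, after 24 h washed and treated 24 h with 1–200 µM in complete medium; alamar blue (0.15 mg/mL) added for 4 h, absorbance 570 and 600 nm; viability relative to untreated cells as 100%.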

Staphylococcus aureus [1] = experiment: Antibacterial activity against Staphylococcus aureus ATCC 29213 at 30 ug after 18 hrs by agar disk-diffusion method; type: functional; how it was run: as §1
Staphylococcus aureus [2] = experiment: Antibiofilm activity against Staphylococcus aureus ATCC 29213 at 128 ug/ml after 18 hrs by XTT-menadione assay relative to control; type: functional
How it was run: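 Biofilms grown 24 h at 37 °C from suspension at OD600 0.1 in tryptic soy broth with 1% glucose, washed twice with saline, exposed 18 h at 37 °C to twofold serial dilutions; growth and sterility controls. Read by XTT (0.5 mg/mL)–menadione (10 µM) in MHB, 1 h dark at 37 °C, absorbance 450 nm; MBIC50 and MBIC100 = 50% and 100% inhibition.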

Staphylococcus aureus [3] = experiment: Antibacterial activity against Staphylococcus aureus ATCC 29213 at 5 to 100 ug after 18 hrs by agar disk-diffusion method; type: functional, organism-based; how it was run: as §1
Staphylococcus aureus [4] = experiment: Antibacterial activity against Staphylococcus aureus ATCC 29213 after 18 hrs by broth microdilution method; type: functional, organism-based; settings: ATCC 29213, 18 h
How it was run: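 Broth microdilution per CLSI for water-insoluble agents: twofold serial dilutions made in DMSO at 100x final, diluted in Mueller Hinton broth to 1% final DMSO; 5x10^5 cfu/mL bacteria exposed 18 h at 37 °C with positive, growth and sterility controls. MIC = lowest concentration giving complete growth inhibition (turbidity and XTT reduction); IC50 from OD600 dose-response inflection point.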

With CCCCCCCCCCCCCCCC(=O)NCCNCCN the Activity (Pseudomonas aeruginosa) was “inactive” and the Activity (Escherichia coli) was “inactive”.

In the case of C[C@H](CCC(=O)NCCNC(=O)CC[C@@H](C)[C@H]1CC[C@H]2[C@@H]3[C@H](O)C[C@@H]4C[C@H](O)CC[C@]4(C)[C@H]3C[C@H](O)[C@]12C)[C@H]1CC[C@H]2[C@@H]3[C@H](O)C[C@@H]4C[C@H](O)CC[C@]4(C)[C@H]3C[C@H](O)[C@]12C, the Activity (HEK293) is reported as “Non-Toxic”, the Activity (Staphylococcus aureus [1]) is reported as “inactive” and the Activity (Pseudomonas aeruginosa) is reported as “inactive”. The Activity (Escherichia coli) was “inactive”.

For C[C@H](CCC(=O)NCCCNC(=O)CC[C@@H](C)[C@H]1CC[C@H]2[C@@H]3CC[C@@H]4C[C@H](O)CC[C@]4(C)[C@H]3C[C@H](O)[C@]12C)[C@H]1CC[C@H]2[C@@H]3CC[C@@H]4C[C@H](O)CC[C@]4(C)[C@H]3C[C@H](O)[C@]12C, the Activity (HEK293) was “Non-Toxic”, the Activity (Staphylococcus aureus [1]) was “inactive” and the Activity (Pseudomonas aeruginosa) was “inactive”. For the same compound, the Activity (Escherichia coli) was “inactive”.

CCCCCCCCCCCCCCCC(=O)NCCN(CCNC(=O)OC(C)(C)C)C(=O)OC(C)(C)C was tested, and the Activity (Pseudomonas aeruginosa) was “inactive” and the Activity (Escherichia coli) was “inactive”.

CN[C@H](CC(C)C)C(=O)N[C@H]1C(=O)N[C@@H](CC(N)=O)C(=O)N[C@H]2C(=O)N[C@H]3C(=O)N[C@H](C(=O)N[C@H](C(=O)O)c4cc(O)cc(O)c4-c4cc3ccc4O)[C@H](O)c3ccc(c(Cl)c3)Oc3cc2cc(c3O[C@@H]2O[C@H](CO)[C@@H](O)[C@H](O)[C@H]2O[C@H]2C[C@](C)(N)[C@H](O)[C@H](C)O2)Oc2ccc(cc2Cl)[C@H]1O [VANCOMYCIN] showed an Activity (Staphylococcus aureus [2]) of under 50%.

With NCC[C@H](O)C(=O)N[C@@H]1C[C@H](N)[C@@H](O[C@H]2O[C@H](CN)[C@@H](O)[C@H](O)[C@H]2O)[C@H](O)[C@H]1O[C@H]1O[C@H](CO)[C@@H](O)[C@H](N)[C@H]1O [AMIKACIN] the Activity (Staphylococcus aureus [2]) was under 50%.

In the case of C[C@H](CCC(=O)NCCCCCNC(=O)CC[C@@H](C)[C@H]1CC[C@H]2[C@@H]3[C@H](O)C[C@@H]4C[C@H](O)CC[C@]4(C)[C@H]3C[C@H](O)[C@]12C)[C@H]1CC[C@H]2[C@@H]3[C@H](O)C[C@@H]4C[C@H](O)CC[C@]4(C)[C@H]3C[C@H](O)[C@]12C, the Activity (Staphylococcus aureus [3]) is reported as “inactive”, the Activity (Pseudomonas aeruginosa) is reported as “inactive” and the Activity (Escherichia coli) is reported as “inactive”.

With C[C@H](CCC(=O)N1CCCN(C(=O)CC[C@@H](C)[C@H]2CC[C@H]3[C@@H]4[C@H](O)C[C@@H]5C[C@H](O)CC[C@]5(C)[C@H]4C[C@H](O)[C@]23C)CCN(C(=O)CC[C@@H](C)[C@H]2CC[C@H]3[C@@H]4[C@H](O)C[C@@H]5C[C@H](O)CC[C@]5(C)[C@H]4C[C@H](O)[C@]23C)CCCN(C(=O)CC[C@@H](C)[C@H]2CC[C@H]3[C@@H]4[C@H](O)C[C@@H]5C[C@H](O)CC[C@]5(C)[C@H]4C[C@H](O)[C@]23C)CC1)[C@H]1CC[C@H]2[C@@H]3[C@H](O)C[C@@H]4C[C@H](O)CC[C@]4(C)[C@H]3C[C@H](O)[C@]12C the Activity (HEK293) was “Non-Toxic”, the Activity (Staphylococcus aureus [3]) was “inactive” and the Activity (Pseudomonas aeruginosa) was “inactive”. The Activity (Escherichia coli) was “inactive”.

With C[C@H](CCC(=O)NCCNCCNCCNC(=O)CC[C@@H](C)[C@H]1CC[C@H]2[C@@H]3[C@H](O)C[C@@H]4C[C@H](O)CC[C@]4(C)[C@H]3C[C@H](O)[C@]12C)[C@H]1CC[C@H]2[C@@H]3[C@H](O)C[C@@H]4C[C@H](O)CC[C@]4(C)[C@H]3C[C@H](O)[C@]12C the zone of inhibition at 30 µg/disc (Staphylococcus aureus [1]; ATCC 29213, 18 h, read-out: DIZ) was 11 mm, the Activity (Pseudomonas aeruginosa) was “inactive” and the Activity (Escherichia coli) was “inactive”. It also gave an IC50 (Staphylococcus aureus [4]) of 12.1 µg/mL (≈ 13 µM) and an MIC (Staphylococcus aureus [4]) of 16 µg/mL (≈ 17.3 µM).

In the case of C[C@H](CCC(=O)NCCN(CCNC(=O)CC[C@@H](C)[C@H]1CC[C@H]2[C@@H]3CC[C@@H]4C[C@H](O)CC[C@]4(C)[C@H]3C[C@H](O)[C@]12C)CCNC(=O)CC[C@@H](C)[C@H]1CC[C@H]2[C@@H]3CC[C@@H]4C[C@H](O)CC[C@]4(C)[C@H]3C[C@H](O)[C@]12C)[C@H]1CC[C@H]2[C@@H]3CC[C@@H]4C[C@H](O)CC[C@]4(C)[C@H]3C[C@H](O)[C@]12C, the Activity (HEK293) is reported as “Non-Toxic”, the Activity (Staphylococcus aureus [3]) is reported as “inactive” and the Activity (Pseudomonas aeruginosa) is reported as “inactive”. The Activity (Escherichia coli) was “inactive”.

In the case of C[C@H](CCC(=O)NCCN(CCNC(=O)CC[C@@H](C)[C@H]1CC[C@H]2[C@@H]3[C@H](O)C[C@@H]4C[C@H](O)CC[C@]4(C)[C@H]3C[C@H](O)[C@]12C)CCNC(=O)CC[C@@H](C)[C@H]1CC[C@H]2[C@@H]3[C@H](O)C[C@@H]4C[C@H](O)CC[C@]4(C)[C@H]3C[C@H](O)[C@]12C)[C@H]1CC[C@H]2[C@@H]3[C@H](O)C[C@@H]4C[C@H](O)CC[C@]4(C)[C@H]3C[C@H](O)[C@]12C, the Activity (HEK293) is reported as “Non-Toxic”, the Activity (Staphylococcus aureus [3]) is reported as “inactive” and the Activity (Pseudomonas aeruginosa) is reported as “inactive”. The Activity (Escherichia coli) was “inactive”.

C[C@H](CCC(=O)NCCCNC(=O)CC[C@@H](C)[C@H]1CC[C@H]2[C@@H]3[C@H](O)C[C@@H]4C[C@H](O)CC[C@]4(C)[C@H]3C[C@H](O)[C@]12C)[C@H]1CC[C@H]2[C@@H]3[C@H](O)C[C@@H]4C[C@H](O)CC[C@]4(C)[C@H]3C[C@H](O)[C@]12C was tested, and the Activity (HEK293) was “Non-Toxic”, the Activity (Staphylococcus aureus [1]) was “inactive” and the Activity (Pseudomonas aeruginosa) was “inactive”. For the same compound, the Activity (Escherichia coli) was “inactive”.

In the case of CCCCCCCCCCCCCCCC(=O)NCCNCCNC(=O)CC[C@@H](C)[C@H]1CC[C@H]2[C@@H]3[C@H](O)C[C@@H]4C[C@H](O)CC[C@]4(C)[C@H]3C[C@H](O)[C@]12C, the Activity (Staphylococcus aureus [3]) is reported as “inactive”, the Activity (Pseudomonas aeruginosa) is reported as “inactive” and the Activity (Escherichia coli) is reported as “inactive”.

For C[C@H](CCC(=O)NCCNC(=O)CC[C@@H](C)[C@H]1CC[C@H]2[C@@H]3CC[C@@H]4C[C@H](O)CC[C@]4(C)[C@H]3C[C@H](O)[C@]12C)[C@H]1CC[C@H]2[C@@H]3CC[C@@H]4C[C@H](O)CC[C@]4(C)[C@H]3C[C@H](O)[C@]12C, the Activity (HEK293) was “Non-Toxic”, the Activity (Staphylococcus aureus [1]) was “inactive” and the Activity (Pseudomonas aeruginosa) was “inactive”. For the same compound, the Activity (Escherichia coli) was “inactive”.

CC(C)(C)OC(=O)NCCN(CCN)C(=O)OC(C)(C)C was tested, and the Activity (Pseudomonas aeruginosa) was “inactive” and the Activity (Escherichia coli) was “inactive”.

CO/N=C(\C(=O)N[C@@H]1C(=O)N2C(C(=O)O)=C(COC(C)=O)CS[C@H]12)c1csc(N)n1 [CEFOTAXIME] was tested, and the Activity (Staphylococcus aureus [2]) was under 50%.

With C[C@H](CCC(=O)NCCN(CCN(CCNC(=O)CC[C@@H](C)[C@H]1CC[C@H]2[C@@H]3[C@H](O)C[C@@H]4C[C@H](O)CC[C@]4(C)[C@H]3C[C@H](O)[C@]12C)C(=O)OC(C)(C)C)C(=O)OC(C)(C)C)[C@H]1CC[C@H]2[C@@H]3[C@H](O)C[C@@H]4C[C@H](O)CC[C@]4(C)[C@H]3C[C@H](O)[C@]12C the Activity (Staphylococcus aureus [3]) was “inactive”, the Activity (Pseudomonas aeruginosa) was “inactive” and the Activity (Escherichia coli) was “inactive”.

For CCCCCCCCCCCCCCCC(=O)N(CCNC(=O)CC[C@@H](C)[C@H]1CC[C@H]2[C@@H]3[C@H](O)C[C@@H]4C[C@H](O)CC[C@]4(C)[C@H]3C[C@H](O)[C@]12C)CCNC(=O)CC[C@@H](C)[C@H]1CC[C@H]2[C@@H]3[C@H](O)C[C@@H]4C[C@H](O)CC[C@]4(C)[C@H]3C[C@H](O)[C@]12C, the Activity (Staphylococcus aureus [3]) was “inactive”, the Activity (Pseudomonas aeruginosa) was “inactive” and the Activity (Escherichia coli) was “inactive”.

With O=C(O)c1cn(C2CC2)c2cc(N3CCNCC3)c(F)cc2c1=O [CIPROFLOXACIN] the Activity (Staphylococcus aureus [2]) was under 50%.

C[C@H](CCC(=O)NCCNCCNC(=O)CC[C@@H](C)[C@H]1CC[C@H]2[C@@H]3CC[C@@H]4C[C@H](O)CC[C@]4(C)[C@H]3C[C@H](O)[C@]12C)[C@H]1CC[C@H]2[C@@H]3CC[C@@H]4C[C@H](O)CC[C@]4(C)[C@H]3C[C@H](O)[C@]12C was tested, and the Activity (Staphylococcus aureus [1]) was “inactive”, the Activity (Pseudomonas aeruginosa) was “inactive” and the Activity (Escherichia coli) was “inactive”.

With CC(=O)N(CCNC(=O)CC[C@@H](C)[C@H]1CC[C@H]2[C@@H]3[C@H](O)C[C@@H]4C[C@H](O)CC[C@]4(C)[C@H]3C[C@H](O)[C@]12C)CCNC(=O)CC[C@@H](C)[C@H]1CC[C@H]2[C@@H]3[C@H](O)C[C@@H]4C[C@H](O)CC[C@]4(C)[C@H]3C[C@H](O)[C@]12C the Activity (Staphylococcus aureus [3]) was “inactive”, the Activity (Pseudomonas aeruginosa) was “inactive” and the Activity (Escherichia coli) was “inactive”.
